# Activity calls are given as the source filed them. The rule behind the calls is not given here.
# Experiments:
# BaF3 [1] = experiment: Antiproliferative activity against mouse BAF3 cells expressing TPR-Met after 72 hrs in absence of IL-3; format: functional, cell-based; details: BaF3, 72 h
# Outline: (§1)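 Cells were seeded and exposed next day to a range of compound concentrations for 72 h. Proliferation was read by sulforhodamine B or MTT assay, and IC50 derived.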
# [2] = Tmax in mouse at 20 mg/kg, po; format: ADME, organism-based; set-up: dose 20 mg/kg, route oral; details: in vivo
# U-87MG ATCC = experiment: Antitumor activity against human U87MG cells xenografted in nude mouse assessed as tumor growth inhibition at 50 mg/kg, ip qd for 14 days relative to control; format: functional, organism-based; set-up: dose 50 mg/kg
# Outline: (§2)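 Tumor cells, (5-10)×10^6, were implanted sc in nude mice and grown to 700-800 mm3. Tumors were cut into 1 mm3 fragments and trocar-transplanted sc. At 100-150 mm3, mice were randomized (n = 6) to vehicle or ip dosing daily. Volumes were measured twice weekly by caliper, TV = length×width²/2. % inhibition used final-day versus day-1 change against vehicle, with Student's t test.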
# [3] = molecular target: T1, Hepatocyte growth factor receptor (Homo sapiens, UniProt P08581); experiment: Inhibition of c-Met phosphorylation in human H1993 cells at 0.1 to 3 uM after 4 hrs by Western blotting; format: cell-based
# T1 sequence (P08581 whole entry): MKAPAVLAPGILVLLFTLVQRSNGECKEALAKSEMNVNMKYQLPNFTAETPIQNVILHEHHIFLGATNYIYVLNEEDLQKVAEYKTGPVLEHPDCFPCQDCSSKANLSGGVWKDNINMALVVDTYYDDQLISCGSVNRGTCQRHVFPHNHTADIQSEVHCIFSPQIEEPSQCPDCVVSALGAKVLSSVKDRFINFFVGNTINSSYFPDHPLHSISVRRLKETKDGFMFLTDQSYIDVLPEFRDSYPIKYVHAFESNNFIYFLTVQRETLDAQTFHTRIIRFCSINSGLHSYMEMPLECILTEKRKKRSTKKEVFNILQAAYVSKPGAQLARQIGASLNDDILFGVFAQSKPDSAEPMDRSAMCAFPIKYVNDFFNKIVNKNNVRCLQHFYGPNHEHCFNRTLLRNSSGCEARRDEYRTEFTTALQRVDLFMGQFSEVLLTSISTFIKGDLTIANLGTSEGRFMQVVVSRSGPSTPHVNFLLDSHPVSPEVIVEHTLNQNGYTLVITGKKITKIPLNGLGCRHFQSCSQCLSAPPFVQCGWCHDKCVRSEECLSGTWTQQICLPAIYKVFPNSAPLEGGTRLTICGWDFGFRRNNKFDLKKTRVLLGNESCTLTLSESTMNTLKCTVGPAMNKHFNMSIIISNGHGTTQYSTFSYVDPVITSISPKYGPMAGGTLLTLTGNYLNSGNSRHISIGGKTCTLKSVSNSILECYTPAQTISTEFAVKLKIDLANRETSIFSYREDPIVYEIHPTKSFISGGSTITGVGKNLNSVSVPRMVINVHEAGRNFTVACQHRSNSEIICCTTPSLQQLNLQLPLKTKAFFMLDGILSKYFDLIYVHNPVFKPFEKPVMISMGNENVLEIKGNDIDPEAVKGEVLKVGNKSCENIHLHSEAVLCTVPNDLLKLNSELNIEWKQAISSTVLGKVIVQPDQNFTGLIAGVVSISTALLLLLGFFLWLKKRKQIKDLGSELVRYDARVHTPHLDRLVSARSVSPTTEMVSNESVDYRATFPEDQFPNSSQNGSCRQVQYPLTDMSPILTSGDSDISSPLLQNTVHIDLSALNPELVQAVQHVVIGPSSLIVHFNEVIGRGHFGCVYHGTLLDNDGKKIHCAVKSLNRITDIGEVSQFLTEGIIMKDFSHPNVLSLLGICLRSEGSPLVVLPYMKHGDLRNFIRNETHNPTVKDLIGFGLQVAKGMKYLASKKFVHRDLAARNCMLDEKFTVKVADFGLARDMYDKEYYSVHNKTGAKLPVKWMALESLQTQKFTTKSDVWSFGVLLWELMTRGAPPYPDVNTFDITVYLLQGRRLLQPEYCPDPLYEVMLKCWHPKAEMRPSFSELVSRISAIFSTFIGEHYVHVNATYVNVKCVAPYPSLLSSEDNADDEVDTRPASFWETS
# Outline: (§3)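 Exponentially growing cells were treated with compound for 4 h at 37 °C and lysed in SDS sample buffer. Lysates were run on 10% SDS-PAGE and blotted to nitrocellulose. Blots were probed for phospho-c-Met and total c-Met, with GAPDH as loading control, and detected by ECL.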
# SNU-5 = experiment: Antiproliferative activity against human SNU5 cells after 72 hrs; details: SNU-5, 72 h
# [4] = AUC (0 to infinity) in mouse at 20 mg/kg, po; format: ADME, organism-based; set-up: dose 20 mg/kg, route oral, time infinity; details: plasma
# Outline: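 Mice dosed orally at 20 mg/kg in DMSO/Tween 80/normal saline vehicle; plasma concentration-time profile used to derive AUC0-∞. Values are the average of three runs.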
# NCI-H441 = experiment: Antiproliferative activity against human NCI-H441 cells after 72 hrs; details: NCI-H441, 72 h
# MKN-45 = experiment: Antiproliferative activity against human MKN45 cells after 72 hrs; details: MKN-45, 72 h
# [5] = molecular target: T1, Hepatocyte growth factor receptor; experiment: Inhibition of c-Met in human H1993 cells assessed as ERK1/2 phosphorylation at 0.1 to 3 uM after 4 hrs by Western blotting; format: cell-based
# Outline: (§4)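 Exponentially growing cells were exposed to compound for 4 h at 37 °C and lysed in SDS sample buffer. Lysates were resolved on 10% SDS-PAGE and blotted. Blots were probed for phospho- and total ERK1/2 and AKT, with GAPDH loading control, and detected by ECL.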
# [6] = molecular target: Hepatocyte growth factor receptor (Mus musculus) (UniProt P16056); experiment: Inhibition of TPR-c-Met phosphorylation expressed in mouse BAF3 cells at 0.1 to 3 uM after 4 hrs by Western blotting; format: cell-based; outline: as §3
# Chain of Hepatocyte growth factor receptor (Mus musculus) (P16056 whole entry): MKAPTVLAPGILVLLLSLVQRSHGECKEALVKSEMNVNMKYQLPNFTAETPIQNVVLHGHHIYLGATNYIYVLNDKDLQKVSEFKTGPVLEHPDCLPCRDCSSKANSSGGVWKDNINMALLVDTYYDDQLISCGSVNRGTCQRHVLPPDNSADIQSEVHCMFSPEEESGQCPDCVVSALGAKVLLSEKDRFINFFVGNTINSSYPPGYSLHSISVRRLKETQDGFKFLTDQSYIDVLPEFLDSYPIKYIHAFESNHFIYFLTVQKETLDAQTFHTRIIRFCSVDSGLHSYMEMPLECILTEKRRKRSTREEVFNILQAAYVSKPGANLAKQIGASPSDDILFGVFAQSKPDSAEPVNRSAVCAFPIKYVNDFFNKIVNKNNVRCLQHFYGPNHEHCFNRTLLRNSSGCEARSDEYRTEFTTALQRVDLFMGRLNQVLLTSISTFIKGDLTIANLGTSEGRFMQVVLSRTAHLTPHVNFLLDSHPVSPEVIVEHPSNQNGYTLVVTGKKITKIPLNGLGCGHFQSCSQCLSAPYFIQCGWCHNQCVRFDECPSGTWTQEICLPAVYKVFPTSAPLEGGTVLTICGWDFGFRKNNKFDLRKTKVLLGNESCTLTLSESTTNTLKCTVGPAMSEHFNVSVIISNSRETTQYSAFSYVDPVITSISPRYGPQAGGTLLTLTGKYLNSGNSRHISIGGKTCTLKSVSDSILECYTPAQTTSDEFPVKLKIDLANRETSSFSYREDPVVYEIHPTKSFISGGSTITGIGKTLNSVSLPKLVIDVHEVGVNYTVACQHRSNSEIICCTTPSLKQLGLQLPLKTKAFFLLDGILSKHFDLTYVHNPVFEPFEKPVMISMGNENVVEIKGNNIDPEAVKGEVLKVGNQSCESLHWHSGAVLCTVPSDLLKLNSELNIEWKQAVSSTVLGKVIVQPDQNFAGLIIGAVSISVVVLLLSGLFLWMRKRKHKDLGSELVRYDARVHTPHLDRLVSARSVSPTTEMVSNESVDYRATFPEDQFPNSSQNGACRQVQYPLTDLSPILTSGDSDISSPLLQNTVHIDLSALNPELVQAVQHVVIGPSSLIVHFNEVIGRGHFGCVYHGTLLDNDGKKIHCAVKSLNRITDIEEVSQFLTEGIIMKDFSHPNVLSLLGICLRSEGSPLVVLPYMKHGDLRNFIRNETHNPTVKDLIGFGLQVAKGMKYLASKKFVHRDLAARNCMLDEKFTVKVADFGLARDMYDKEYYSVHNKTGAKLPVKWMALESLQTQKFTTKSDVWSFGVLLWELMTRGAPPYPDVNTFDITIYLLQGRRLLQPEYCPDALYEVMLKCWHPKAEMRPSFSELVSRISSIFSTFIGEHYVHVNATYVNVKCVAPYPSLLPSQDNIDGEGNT
# [7] = molecular target: Vascular endothelial growth factor receptor 2 (Homo sapiens, UniProt P35968); experiment: Inhibition of KDR
# Outline: (§5)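 ELISA on plates precoated with 20 μg/mL poly(Glu,Tyr) 4:1. Buffer: 10 μM ATP, 50 mM HEPES pH 7.4, 50 mM MgCl2, 0.5 mM MnCl2, 0.2 mM Na3VO4, 1 mM DTT, compound in 1% DMSO. Purified kinase was added and incubated 60 min at 37 °C. Phosphotyrosine was detected with PY99 then HRP anti-mouse IgG, o-phenylenediamine, A490. IC50 was taken from inhibition curves.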
# [8] = molecular target: T1, Hepatocyte growth factor receptor; experiment: Inhibition of c-Met in human MKN45 cells assessed as ERK1/2 phosphorylation at 0.1 to 3 uM after 4 hrs by Western blotting; format: cell-based; details: MKN-45; outline: as §4
# SNU1 = experiment: Antiproliferative activity against human SNU1 cells after 72 hrs; details: SNU1, 72 h
# NCI-H1993 = experiment: Antiproliferative activity against human NCI-H1993 cells after 72 hrs; details: NCI-H1993, 72 h
# [9] = Volume of distribution at steady state in mouse at 10 mg/kg, iv; format: ADME, organism-based; set-up: dose 10 mg/kg, route intravenous; details: in vivo, read-out: Vdss
# NIH3T3 [10] = experiment: Antitumor activity against mouse NIH/3T3 cells expressing TPR-Met xenografted in nude mouse assessed as tumor growth inhibition at 100 mg/kg, ip qd for 14 days relative to control; format: functional; details: 336 h, route intraperitoneal; outline: as §2
# NIH3T3 [11] = experiment: Antiproliferative activity against mouse NIH/3T3 cells expressing TPR-Met after 72 hrs; format: functional, cell-based; details: NIH3T3, 72 h; outline: as §1
# [12] = molecular target: Proto-oncogene tyrosine-protein kinase Src (Homo sapiens, UniProt P12931); experiment: Inhibition of c-Src; outline: as §5
# Chain of Proto-oncogene tyrosine-protein kinase Src (P12931 2-536 limits assumed): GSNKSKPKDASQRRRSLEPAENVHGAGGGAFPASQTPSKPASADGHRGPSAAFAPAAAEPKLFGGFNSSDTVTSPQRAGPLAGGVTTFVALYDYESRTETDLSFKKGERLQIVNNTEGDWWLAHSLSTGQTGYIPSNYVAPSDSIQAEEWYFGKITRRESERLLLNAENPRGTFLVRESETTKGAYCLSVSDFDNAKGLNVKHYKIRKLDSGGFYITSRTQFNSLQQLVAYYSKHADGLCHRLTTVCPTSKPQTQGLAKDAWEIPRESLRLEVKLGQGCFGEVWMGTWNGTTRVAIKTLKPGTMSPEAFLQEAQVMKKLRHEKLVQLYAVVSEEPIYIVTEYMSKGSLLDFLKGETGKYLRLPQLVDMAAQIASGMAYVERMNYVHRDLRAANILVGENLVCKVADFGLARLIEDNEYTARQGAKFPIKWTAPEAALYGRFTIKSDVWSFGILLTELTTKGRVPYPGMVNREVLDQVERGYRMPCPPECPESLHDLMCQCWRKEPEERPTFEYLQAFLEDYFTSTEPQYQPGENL
# NIH3T3 [13] = experiment: Antiproliferative activity against mouse NIH/3T3 cells after 72 hrs; format: functional, cell-based; details: NIH3T3, 72 h; outline: as §1
# BaF3 [14] = experiment: Antiproliferative activity against mouse BAF3 cells expressing TPR-Met after 72 hrs in presence of IL-3; format: functional, cell-based; details: BaF3, 72 h; outline: as §1
# [15] = molecular target: Platelet-derived growth factor receptor alpha (Homo sapiens, UniProt P16234); experiment: Inhibition of PDGFRalpha; outline: as §5
# [16] = Antitumor activity against human U87MG cells xenografted in nude mouse assessed as tumor growth inhibition at 100 mg/kg, ip qd for 14 days relative to control; format: functional, U-87MG ATCC; details: U-87 MG, 336 h, route intraperitoneal; outline: as §2
# [17] = molecular target: Hepatocyte growth factor receptor (Mus musculus) (UniProt P16056); experiment: Inhibition of TPR-MET autophosphorylation in mouse NIH3T3 cells after 4 hrs by Western blotting; format: cell-based; outline: as §3
# [18] = molecular target: Hepatocyte growth factor receptor (Mus musculus) (UniProt P16056); experiment: Inhibition of TPR-c-Met phosphorylation expressed in mouse BAF3 cells assessed as ERK1/2 phosphorylation at 0.1 to 3 uM after 4 hrs by Western blotting; format: cell-based; outline: as §4
# [19] = molecular target: T1, Hepatocyte growth factor receptor; experiment: Inhibition of purified recombinant c-Met after 60 mins by ELISA
# [20] = molecular target: T1, Hepatocyte growth factor receptor; experiment: Inhibition of c-Met in human H1993 cells assessed as AKT phosphorylation at 0.1 to 3 uM after 4 hrs by Western blotting; format: cell-based; outline: as §4
# Mus musculus = experiment: Toxicity in mouse NIH/3T3 cells expressing TPR-Met xenografted nude mouse assessed as reduction in body weight at 100 mg/kg, ip qd for 14 days; format: organism-based, NIH3T3; set-up: dose 100 mg/kg, route intraperitoneal; details: in vivo, 336 h
# [21] = molecular target: Hepatocyte growth factor receptor (Mus musculus) (UniProt P16056); experiment: Inhibition of TPR-c-Met phosphorylation expressed in mouse […] cells assessed as ERK1/2 phosphorylation at 0.1 to 3 uM after 4 hrs by Western blotting; format: cell-based; outline: as §4
# Ephrin type-A receptor 2 = Ephrin type-A receptor 2 (Homo sapiens, UniProt P29317); experiment: Inhibition of EPH-A2; outline: as §5
# Ephrin type-B receptor 2 = Ephrin type-B receptor 2 (Homo sapiens, UniProt P29323); experiment: Inhibition of EPH-B2; outline: as §5
# [22] = Cmax in mouse at 20 mg/kg, po; format: ADME, organism-based; set-up: dose 20 mg/kg, route oral; details: in vivo
# Outline: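 Oral 20 mg/kg single dose to mice, vehicle DMSO/Tween 80/normal saline. Cmax was read from the plasma concentration-time profile. Average of three runs.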
# [23] = molecular target: T1, Hepatocyte growth factor receptor; experiment: Inhibition of purified recombinant c-Met at incubated for 30 mins measured after 100 fold dilution
# [24] = molecular target: Vascular endothelial growth factor receptor 1 (Homo sapiens, UniProt P17948); experiment: Inhibition of Flt-1; outline: as §5
# Chain of Vascular endothelial growth factor receptor 1 (P17948 whole entry): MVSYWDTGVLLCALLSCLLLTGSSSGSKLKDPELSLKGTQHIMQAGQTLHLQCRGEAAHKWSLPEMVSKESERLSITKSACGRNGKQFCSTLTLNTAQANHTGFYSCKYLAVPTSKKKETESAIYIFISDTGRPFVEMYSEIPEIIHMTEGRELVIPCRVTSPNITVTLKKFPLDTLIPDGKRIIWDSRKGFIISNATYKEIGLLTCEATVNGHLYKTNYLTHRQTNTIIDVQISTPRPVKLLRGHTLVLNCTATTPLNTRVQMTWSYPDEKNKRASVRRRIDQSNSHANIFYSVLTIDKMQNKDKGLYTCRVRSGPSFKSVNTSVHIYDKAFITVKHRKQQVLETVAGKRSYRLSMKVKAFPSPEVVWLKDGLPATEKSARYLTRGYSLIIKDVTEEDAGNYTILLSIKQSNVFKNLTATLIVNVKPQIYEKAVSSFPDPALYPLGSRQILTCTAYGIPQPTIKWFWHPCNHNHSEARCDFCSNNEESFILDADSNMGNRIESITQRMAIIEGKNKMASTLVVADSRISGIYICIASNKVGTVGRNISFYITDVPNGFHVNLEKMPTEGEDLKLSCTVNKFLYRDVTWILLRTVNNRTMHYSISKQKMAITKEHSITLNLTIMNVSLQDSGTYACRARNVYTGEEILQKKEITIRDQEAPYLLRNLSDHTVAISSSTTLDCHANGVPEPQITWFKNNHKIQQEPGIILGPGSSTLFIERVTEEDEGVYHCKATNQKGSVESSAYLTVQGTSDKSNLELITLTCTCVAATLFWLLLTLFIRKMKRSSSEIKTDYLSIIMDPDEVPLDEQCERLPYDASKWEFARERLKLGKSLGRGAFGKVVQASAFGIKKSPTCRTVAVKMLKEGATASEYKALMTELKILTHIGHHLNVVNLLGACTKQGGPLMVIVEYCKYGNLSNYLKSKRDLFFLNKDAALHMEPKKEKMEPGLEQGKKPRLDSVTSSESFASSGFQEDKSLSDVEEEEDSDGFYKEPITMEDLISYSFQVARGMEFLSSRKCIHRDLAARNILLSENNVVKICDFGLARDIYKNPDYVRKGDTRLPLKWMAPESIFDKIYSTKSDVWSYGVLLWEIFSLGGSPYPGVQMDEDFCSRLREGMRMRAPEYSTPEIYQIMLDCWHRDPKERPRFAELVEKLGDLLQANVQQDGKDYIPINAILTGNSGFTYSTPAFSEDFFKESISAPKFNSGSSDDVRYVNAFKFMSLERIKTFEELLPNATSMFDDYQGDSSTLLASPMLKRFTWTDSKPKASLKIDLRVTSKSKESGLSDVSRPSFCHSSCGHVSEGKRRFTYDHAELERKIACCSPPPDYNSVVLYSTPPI
# [25] = molecular target: Insulin-like growth factor 1 receptor (Homo sapiens, UniProt P08069); experiment: Inhibition of IGF1R
# [26] = molecular target: T1, Hepatocyte growth factor receptor; experiment: Inhibition of c-Met phosphorylation in human MKN45 cells at 0.1 to 3 uM after 4 hrs by Western blotting; format: cell-based; details: MKN-45; outline: as §3
smiles,measurement,setting,value
CC(=O)N1CCN(c2cnc3cc(C(F)(F)F)cc(NCc4cccc([N+](=O)[O-])c4)c3c2)CC1,IC50,BaF3 [1],0.39 µM
same,Tmax,[2],3 h
same,inhibition,U-87MG ATCC,Active
same,inhibition,[3],Active
same,IC50,SNU-5,1 µM
same,AUC(0-inf),[4],2100 ng·h/mL
same,IC50,NCI-H441,≥ 50 µM
same,IC50,MKN-45,1 µM
same,inhibition,[5],Active
same,inhibition,[6],Active
same,IC50,[7],> 10 µM
same,inhibition,[8],Active
same,IC50,SNU1,≥ 50 µM
same,IC50,NCI-H1993,5.3 µM
same,Vd,[9],16.7 L/kg
same,inhibition in vivo at 100 mg/kg,NIH3T3 [10],68%
same,IC50,NIH3T3 [11],2 µM
same,IC50,[12],> 10 µM
same,IC50,NIH3T3 [13],≥ 50 µM
same,IC50,BaF3 [14],12.2 µM
same,IC50,[15],> 10 µM
same,inhibition in vivo at 100 mg/kg,[16],69%
same,inhibition,[17],Dose-dependent effect
same,inhibition,[18],Active
same,IC50,[19],0.00095 µM
same,inhibition,[20],Active
same,Activity,Mus musculus,Non-toxic
same,inhibition,[21],Active
same,IC50,Ephrin type-A receptor 2,> 10 µM
same,IC50,Ephrin type-B receptor 2,> 10 µM
same,Cmax,[22],316 ng/mL
same,inhibition,[23],inactive
same,IC50,[24],> 10 µM
same,IC50,[25],> 10 µM
same,inhibition,[26],Active
